Active and inactive are the calls of the source.
Key:
CCRF-CEM = assay: Cytotoxicity against human CCRF-CEM cells by SRB assay; format: functional
Summary of the method: (§1)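 NCI 60 human tumor cell line panel, sulforhodamine B (SRB) protein-stain read-out. Compounds were first screened at a single dose of 10^-5 M, and selected compounds were then tested in a five-dose format. GI50 is the drug concentration giving a 50% reduction in net protein increase relative to control cells.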

[1] = Cytotoxicity against human HL-60(TB) cells by SRB assay; format: functional
Summary of the method: (§2)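 NCI 60-cell-line panel using sulforhodamine B protein stain. Initial single-dose screen at 10^-5 M, then five-dose testing. GI50 is the drug concentration giving a 50% reduction in net protein increase relative to control cells.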

K562 = assay: Cytotoxicity against human K562 cells by SRB assay; format: functional; summary of the method: as §1
[2] = Cytotoxicity against human MOLT4 cells by SRB assay; format: functional; conditions: MOLT-4; summary of the method: as §1
[3] = Cytotoxicity against human RPMI8226 cells by SRB assay; format: functional; conditions: RPMI-8226; summary of the method: as §1
SR = assay: Cytotoxicity against human SR cells by SRB assay; format: functional; summary of the method: as §1
A549 = assay: Cytotoxicity against human A549 cells by SRB assay; format: functional; summary of the method: as §1
[4] = Cytotoxicity against human HOP62 cells by SRB assay; format: functional; conditions: HOP-62; summary of the method: as §1
[5] = Cytotoxicity against human HOP92 cells by SRB assay; format: functional; conditions: HOP-92; summary of the method: as §1
NCI-H23 = assay: Cytotoxicity against human NCI-H23 cells by SRB assay; format: functional; summary of the method: as §1
NCI-H522 = assay: Cytotoxicity against human NCI-H522 cells by SRB assay; format: functional; summary of the method: as §1
[6] = Cytotoxicity against human COLO205 cells by SRB assay; format: functional; conditions: COLO 205; summary of the method: as §1
[7] = Cytotoxicity against human HCC2998 cells by SRB assay; format: functional; conditions: HCC 2998; summary of the method: as §1
[8] = Cytotoxicity against human HCT116 cells by SRB assay; format: functional; conditions: HCT-116; summary of the method: as §1
[9] = Cytotoxicity against human HCT15 cells by SRB assay; format: functional; conditions: HCT-15; summary of the method: as §1
HT-29 = assay: Cytotoxicity against human HT-29 cells by SRB assay; format: functional; summary of the method: as §1
KM12 = assay: Cytotoxicity against human KM12 cells by SRB assay; format: functional; summary of the method: as §1
[10] = Cytotoxicity against human SW620 cells by SRB assay; format: functional; conditions: SW-620; summary of the method: as §1
[11] = Cytotoxicity against human SF268 cells by SRB assay; format: functional; conditions: SF-268; summary of the method: as §1
[12] = Cytotoxicity against human SF295 cells by SRB assay; format: functional; conditions: SF-295; summary of the method: as §1
[13] = Cytotoxicity against human SF539 cells by SRB assay; format: functional; conditions: SF-539; summary of the method: as §1
[14] = Cytotoxicity against human SNB19 cells by SRB assay; format: functional; conditions: SNB-19; summary of the method: as §1
[15] = Cytotoxicity against human SNB75 cells by SRB assay; format: functional; conditions: SNB-75; summary of the method: as §1
U-251 = assay: Cytotoxicity against human U251 cells by SRB assay; format: functional; summary of the method: as §1
[16] = Cytotoxicity against human LOXIMVI cells by SRB assay; format: functional; conditions: LOX IMVI; summary of the method: as §2
M14 = assay: Cytotoxicity against human M14 cells by SRB assay; format: functional; summary of the method: as §1
MDA-MB-435 = assay: Cytotoxicity against human MDA-MB-435 cells by SRB assay; format: functional; summary of the method: as §1
SK-MEL-2 = assay: Cytotoxicity against human SK-MEL-2 cells by SRB assay; format: functional; summary of the method: as §1
SK-MEL-28 = assay: Cytotoxicity against human SK-MEL-28 cells by SRB assay; format: functional; summary of the method: as §1
SK-MEL-5 = assay: Cytotoxicity against human SK-MEL-5 cells by SRB assay; format: functional; summary of the method: as §1
[17] = Cytotoxicity against human UACC62 cells by SRB assay; format: functional; conditions: UACC-62; summary of the method: as §1
[18] = Cytotoxicity against human IGROV1 cells by SRB assay; format: functional; conditions: IGROV-1; summary of the method: as §2
[19] = Cytotoxicity against human OVCAR3 cells by SRB assay; format: functional; conditions: OVCAR-3; summary of the method: as §1
[20] = Cytotoxicity against human OVCAR4 cells by SRB assay; format: functional; conditions: OVCAR-4; summary of the method: as §1
NCI/ADR-RES = assay: Cytotoxicity against human NCI/ADR-RES cells by SRB assay; format: functional; summary of the method: as §1
[21] = Cytotoxicity against human SKOV3 cells by SRB assay; format: functional; conditions: SK-OV-3; summary of the method: as §1
786-0 = assay: Cytotoxicity against human 786-0 cells by SRB assay; format: functional; summary of the method: as §1
A498 = assay: Cytotoxicity against human A498 cells by SRB assay; format: functional; summary of the method: as §1
ACHN = assay: Cytotoxicity against human ACHN cells by SRB assay; format: functional; summary of the method: as §1
CAKI-1 = assay: Cytotoxicity against human CAKI-1 cells by SRB assay; format: functional; summary of the method: as §1
[22] = Cytotoxicity against human UO31 cells by SRB assay; format: functional; conditions: UO-31; summary of the method: as §1
MCF7 = assay: Cytotoxicity against human MCF7 cells by SRB assay; format: functional; summary of the method: as §1
MDA-MB-231 = assay: Cytotoxicity against human MDA-MB-231 cells by SRB assay; format: functional; summary of the method: as §1
[23] = Cytotoxicity against human Hs578T cells by SRB assay; format: functional; conditions: Hs-578T; summary of the method: as §1
MDA-MB-468 = assay: Cytotoxicity against human MDA-MB-468 cells by SRB assay; format: functional; summary of the method: as §1
MV4-11 [24] = assay: Anti-leukemia activity against human MV4-11 cells after 48 hrs by Annexin-V staining; format: functional; conditions: MV4-11, 48 h, read-out: LD50 (the source's name)
Summary of the method: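 MV4-11 AML cells exposed to increasing compound concentrations for 24 and 48 h. Viability measured by Annexin V/7-AAD staining and expressed as percent Annexin V-/7-AAD- cells relative to control. N = 5, error bars SD. LD50 values derived from these curves.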

MV4-11 [25] = assay: Inhibition of alpha-tubulin polymerization in human MV4-11 cells at 25 to 100 nM after 2 hrs by Western blotting; format: cell-based
Summary of the method: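 MV4-11 cells treated for 2 hours at 25, 50 and 100 nM. Microtubule polymerization then assessed by immunoblot.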

COc1ccc(/C=C(\C#N)c2cc(OC)c(OC)c(OC)c2)cc1O
< 10 nM: GI50 (CCRF-CEM) | GI50 [1] | GI50 (K562) | GI50 [2] | GI50 [3] | GI50 (SR) | GI50 (A549) | GI50 [4] | GI50 [5] | GI50 (NCI-H23) | GI50 (NCI-H522) | GI50 [8] | GI50 [9] | GI50 (KM12) | GI50 [10] | GI50 [11] | GI50 [13] | GI50 [14] | GI50 [15] | GI50 [16] | GI50 (M14) | GI50 (MDA-MB-435) | GI50 (SK-MEL-2) | GI50 (SK-MEL-5) | GI50 [17] | GI50 [18] | GI50 [19] | GI50 [20] | GI50 (NCI/ADR-RES) | GI50 (786-0) | GI50 (A498) | GI50 (ACHN) | GI50 [22] | GI50 (MCF7) | GI50 (MDA-MB-231) | GI50 [23] | GI50 (MDA-MB-468)
1010 nM: GI50 (SK-MEL-28)
active: inhibition (MV4-11 [25])
30 nM: GI50 (CAKI-1)
2990 nM: GI50 [6]
10 nM: GI50 (U-251) | GI50 [21]
3180 nM: GI50 (HT-29)
38.6 nM: CC50 (MV4-11 [24])
20 nM: GI50 [7]
50 nM: GI50 [12]

Reference: ChEMBL document CHEMBL3739271, “Synthesis and evaluation of a series of resveratrol analogues as potent anti-cancer agents that target tubulin” (2015)
